Shown are actives, neighbours in structure and some others; about 2.1% of the full set was active somewhere.
Runt-SMMHC FRET = inhibitors of RUNX1 Runt–CBFb-SMMHC binding, primary screen, biochemical, FRET, Cerulean-Runt, Venus-CBFb-SMMHC, uHTS; Runt-related transcription factor 1 (Homo sapiens) + Core-binding factor subunit beta …; Cerulean-Runt/Venus-CBFb-SMMHC FRET ratio 530/480, 1 h; inhibition, % at 20 µM; 220,000 compounds, 0.74% hits;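 active = mean inhibition across duplicate retests at 20 µM reaching about 50%, limit read from the data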;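 also: inhibitors lower the FRET ratio by blocking Runt binding to CBFb-SMMHC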
Runt-CBFb FRET = inhibitors of RUNX1 Runt–CBFb binding, primary screen, biochemical, FRET, Cerulean-Runt, Venus-CBFb, uHTS | Runt-related transcription factor 1 (Homo sapiens) + Core-binding factor subunit beta … | 220,000 compounds, 0.46% hits | Cerulean-Runt/Venus-CBFb FRET ratio 530/480, 1 h | AID 1496, 2009 | inhibition, % at 20 µM;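 active = inhibition over about 50% at 20 µM in the single-dose screen, limit read from the data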
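Doses: 20 µM compound in 1% DMSO | Material: Cerulean-labeled Runt domain protein | Amount: Each fluorescent fusion protein 100 nM | Schedule: Two 1 h room-temperature incubations shielded from light | Measured by: FRET fluorescence | Evaluation: Loss of energy transfer signal | Controls: Unlabeled CBFb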
KLK7 zymogen act = proKLK7 zymogen activators, primary screen, biochemical, fluorescence intensity; Kallikrein-7 (Homo sapiens), P49862; purified proKLK7, EDANS-DABCYL substrate fluorescence; 100% is mature enzyme control, 0% vehicle; activation, % at 7 µM; 370,000 compounds, 0.9% hits; AID 652039, 2013;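 active = activation above the mean of all tested compounds plus 3 SD, computed per campaign excluding outliers beyond control limits, cut at about 13% in these data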
RanGTP-Impb inh = inhibitors of RanGTP-importin-beta interaction, primary screen, biochemical, FRET, CFP-Ran, YFP-importin-beta, homogeneous | cell-free CFP-Ran/YFP-importin-beta FRET ratio | inhibition, % (no concentration beside the values) | 300,000 compounds, 1.1% hits;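 active = more than half of the replicate wells show a fall in the fluorescence ratio signal beyond about 16%, limit read from the data, passing the limit was not always enough; inconclusive = exactly half of the replicate wells pass the set limit; inactive = fewer than half of replicates pass the limit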
MEX-5 binding = MEX-5 zinc finger RNA-binding disruptors – biochemical, C. elegans, fluorescence polarization, MLPCN library, primary screen; MEX-5/FITC-TCR2 RNA binding; active compounds read low; Zinc finger protein mex-5 (Caenorhabditis elegans), Q9XUB2; activity score (negative = inhibition of binding), % at 10 µM; 300,000 compounds, 0.38% hits;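 active = inhibition past about -25% in most replicates, and total fluorescence under double the plate's negative control median, limit read from the data; inconclusive = replicates evenly split on the limit, or fluorescence at least double controls; inactive = too little inhibition in most replicates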
Target sequence (Q9XUB2 whole entry, looked up): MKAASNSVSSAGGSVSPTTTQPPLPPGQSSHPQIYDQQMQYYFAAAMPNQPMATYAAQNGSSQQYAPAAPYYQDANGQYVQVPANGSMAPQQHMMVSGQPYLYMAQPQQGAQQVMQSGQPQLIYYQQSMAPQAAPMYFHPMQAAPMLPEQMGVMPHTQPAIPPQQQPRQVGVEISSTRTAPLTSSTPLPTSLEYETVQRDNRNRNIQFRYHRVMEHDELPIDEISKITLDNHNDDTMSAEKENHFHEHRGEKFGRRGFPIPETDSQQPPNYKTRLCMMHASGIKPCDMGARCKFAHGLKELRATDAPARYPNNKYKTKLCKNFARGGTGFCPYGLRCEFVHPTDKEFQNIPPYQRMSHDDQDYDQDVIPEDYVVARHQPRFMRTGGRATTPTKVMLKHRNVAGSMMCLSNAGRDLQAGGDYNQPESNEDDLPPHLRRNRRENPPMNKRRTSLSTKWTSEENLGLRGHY
A number is an active result; n = inactive; u = inconclusive; x = no result shown; + = active, no number.

SMILES	Runt-SMMHC FRET	Runt-CBFb FRET	KLK7 zymogen act	RanGTP-Impb inh	MEX-5 binding
COC(=O)c1cc2c(-c3ccccc3)c(C)c3ccccn3c-2c1C(=O)OC	n	n	n	27	n
COC(=O)C[C@@H]1OC[C@H](C(C)C)N1S(=O)(=O)c1ccc(C)cc1	x	x	n	x	x
Cc1nc(N2CCN(Cc3ccccc3)CC2)c(C#N)c2c1COC(C)(C)C2	n	n	n	n	-34
Cn1cc(C(=O)c2cccc(Cl)c2)cc1/C=N\O	n	n	n	n	n
Cc1cc(C)c2c(N)c(C(=O)c3ccc(Cl)cc3Cl)sc2n1	n	n	n	n	n
COC(=O)[C@]12C[C@H](CC(=O)N3CCN(C(=O)C4CC4)CC3)C(=O)N(Cc3cccc4ccccc34)C1=C[C@H](C1CCCC1)O[C@@H]2C	x	x	n	x	x
CCC[C@@H](/C=C/C(=O)OC(C)(C)C)Sc1ccccc1OC	x	x	n	x	x
COc1cc(NS(=O)(=O)c2ccc(N/C=C\C(=O)c3ccc(F)cc3)cc2)nc(OC)n1	72	n	n	n	n
O=C/C(=C\Nc1ccccn1)c1nc2ccccc2o1	n	n	n	n	-37
O=c1nc(-c2ccccc2)c2ccccc2[nH]1	n	n	n	n	n
C=CCOn1c(=O)c(-c2cc3ccccc3o2)[n+]([O-])c2ccccc21	n	n	n	n	-27
CCCCOc1ccc(S(=O)(=O)NC(=O)C2(C)CCN2C(=O)c2c(C)noc2C)cc1 (configuration not stated)	x	x	n	x	x
Cc1ccc(/C(O)=C/c2nc3cc(C)ccc3oc2=O)cc1	n	n	n	n	-120
CCOc1ccc(NC(=O)CN2C(=O)S/C(=C/c3cccn3C)C2=O)cc1	n	n	n	16.4	n
Cc1cccc(-n2cnc3cc(C(=O)NCCN4CCOCC4)ccc32)c1	x	x	n	x	x
O=C(Nc1nccs1)c1ccc(-c2ccc([N+](=O)[O-])cc2)o1	n	n	n	n	-43
CCCCn1c(N)c(NCC(C)C)c(=O)[nH]c1=O	n	n	n	n	n
C=C1c2cccc(O)c2C(O)=C2C(=O)[C@]3(O)C(O)=C(C(N)=O)C(=O)[C@@H](N(C)C)[C@@H]3[C@@H](O)[C@H]12	n	n	n	n	-32
CC(C)(O)C(=O)NNC(=S)NCc1ccco1	n	n	n	n	-32.3
N#CC(C#N)=C/C=C(\Nc1ccc(Cl)cc1)c1ccc(Cl)cc1	n	n	n	65.8	n
Cc1cc(=O)oc2c(CN(CC(C)C)CC(C)C)c(O)ccc12	77	n	35	n	n
CCN1CCN(C(=O)c2ccc3c(=O)n(Cc4ccccc4OC)c(=S)[nH]c3c2)CC1	n	n	n	n	-28.8
COc1ccccc1NS(=O)(=O)c1cc(C(=O)NCCCN2CCCC2=O)ccc1C	x	x	n	x	x
CC(C)N1CCc2c(sc(NC(=O)c3ccc([N+](=O)[O-])o3)c2C(N)=O)C1	x	x	n	n	n
N#CC1(C#N)C(c2ccccc2)OC23CCCCC2C1(C#N)C(=N)O3 (configuration not stated)	n	n	n	42	-49
SMILES	Runt-SMMHC FRET	Runt-CBFb FRET	KLK7 zymogen act	RanGTP-Impb inh	MEX-5 binding
Cc1ccc(CNC(=O)CCC(=O)n2ncc3cc(C)ccc32)cc1	x	x	n	n	n
O=C(Cn1nnc(-c2ccc(F)cc2)n1)OCC(=O)c1ccccc1	n	n	n	20	n
O=C(Nc1sc2c(c1C(=O)NC1CCCCC1)CCC2)c1ccco1	n	n	n	56.4	n
CCN(CC(=O)Nc1ccc(NC(C)=O)cc1)C(=O)c1cccc(N2C(=O)c3ccccc3C2=O)c1	x	x	n	x	x
Cc1cc(C)c2c(N)c(C(=O)c3cccc(Cl)c3)sc2n1	60	87	n	n	n
CCCCN(CCCC)c1nc2ccccc2nc1C(C#N)C(=O)NCCCOC (configuration not stated)	n	n	n	32	u
O=C(NOC(=O)c1cc(Br)ccc1Cl)c1cccs1	n	n	n	n	n
CCOCCCn1c(=N)c(S(=O)(=O)c2ccc(C)cc2)cc2c(=O)n3cc(C)ccc3nc21	x	x	n	158.2	n
Clc1ccc(-n2nnnc2-c2cnc3ccccc3c2-c2ccccc2)cc1	n	n	n	n	n
O=c1cc(N2CCN(c3ccccc3F)CC2)[nH]c(=O)n1-c1ccc(Br)cc1	n	x	n	n	n
Oc1[nH]c2ccc(Br)cc2c1N=NC(=S)N1CCOCC1	n	n	n	n	n
CC(CC(=O)Nc1ccc2c(c1)c(=O)n(C)n2Cc1ccc(F)cc1)c1ccccc1 (configuration not stated)	x	x	n	x	x
CN(C)/C=C/C(=O)c1ccc(Cl)cc1	n	n	n	n	n
Cc1[nH][nH]c(=O)c1C(c1ccccc1[N+](=O)[O-])C(C#N)C#N (configuration not stated)	n	n	n	n	n
O=C(N/N=C/c1ccc(-c2ccc(Cl)c(C(=O)O)c2)o1)c1cc2c(ccc3ccccc32)o1	80	n	n	n	n
CCCCN1CC(N2CCN(Cc3ccccc3)CC2)CS1(=O)=O (configuration not stated)	x	x	n	x	x
COc1ccc(C(=O)NN=C2CCCC2)cc1	x	x	n	28.5	n
Cc1noc(C)c1C(=O)Nc1sc(C)c(-c2ccccc2)c1C#N	n	n	n	110	n
COc1ccc(C(=O)NNC2=CC(=O)CC(C)(C)C2)cc1	n	n	n	33.2	n
O=C(CSc1ccccc1F)NCC(c1ccco1)N1CCCCC1 (configuration not stated)	x	x	n	x	x
Cc1csc(=O)n1CCC(=O)OCC(=O)Nc1cc([N+](=O)[O-])ccc1Cl	x	x	n	n	n
CCCCn1c(CNC(=O)c2cccs2)nc2ccccc21	n	x	n	n	n
COc1ccc2nc(N3CCC(C)CC3)c(C#N)cc2c1	70.2	70.7	n	45.3	n
Cc1cccn2c(=O)c(/C=C3\SC(=S)NC3=O)c(NCCCN3CCOCC3)nc12	n	n	n	35	x
COc1ccc(C(O)c2nc(-c3cccc4cccnc34)cs2)cc1 (configuration not stated)	x	x	n	x	x
CC[n+]1ccc(/C=C2\Sc3ccccc3N2CCCS(=O)(=O)[O-])c2ccccc21	n	n	n	n	n
CCCCC1=CC2=CC(=O)C(C)(OC(=O)CCC(=O)OC)C(=O)C2=CO1 (configuration not stated)	x	x	x	n	-26.9
Cc1ccccc1-n1c(O)c(/C=C/C=Nc2ccccc2)c(=O)[nH]c1=O	76.2	n	n	20.2	u
COc1ccc([N+](=O)[O-])c(O)c1C(C)=O	x	x	n	x	x

High-throughput results: PubChem, several laboratories
